Measured values published in PubChem BioAssay AID624397 (The Scripps Research Institute Molecular Screening Center, 2012).

Each molecule was assayed on MCF7 proliferation, sulforhodamine B absorbance, 7-10 days (assay: MCF7 cell proliferation inhibition, late-stage follow-up, counter-screen for AHR activator project, absorbance, set 2 (AID 624397)).
Procedure, shortened: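 System: MCF7 human ER-positive breast cancer cells; Buffer or medium: a-MEM growth medium with 10% fetal bovine serum; Timing: dosing from 24 h after plating, renewed every 48 h, 37 °C; Measured by: SRB absorbance at 490 nm, 650 nm background removed; Repeats: at least triplicates.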
Molecule `Cc1ccc(-c2cc(-c3ccc(F)cc3)n[nH]2)c(O)c1` has an IC50 of 3 µM.
In the case of `Cc1ccc(-c2cc(-c3ccc(Cl)cc3)n[nH]2)c(O)c1`, the IC50 is reported as 3 µM.
`Cc1ccc(-c2cc(-c3cccc(F)c3)n[nH]2)c(O)c1` gave an IC50 of 3 µM.
